The source made the active and inactive calls. The calls are words filed in the database; no cut-off is given here.
Experiments:
[1] = test system: HeLa; assay: Antiproliferative activity against human HeLa cells; type: functional, cell-based
Procedure, shortened: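 HeLa cells (ATCC) grown in Basal Medium Eagle with 10% FBS and 50 μg/mL gentamicin and exposed to compound for 48 h. Cells then TCA-fixed and stained with sulforhodamine B, with density read as absorbance at 560 nm. IC50 (50% inhibition of proliferation) taken ± SD from three independent experiments, each run in triplicate.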

[2] = test system: HeLa; assay: Stabilization of microtubule in human HeLa cells assessed as increase in cellular density of interphase microtubules at 50 uM after 18 hrs by immunofluoroescence analysis; type: cell-based
Procedure, shortened: (§1)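 HeLa cells in Basal Medium Eagle with 10% FBS and gentamicin, treated with vehicle or taccalonolide for 18 h. Interphase microtubules visualized by indirect immunofluorescence with a β-tubulin antibody and imaged by fluorescence microscopy. Microtubule density and bundling judged from representative images against vehicle-treated cells.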

[3] = test system: HeLa; assay: Antiproliferative activity against human HeLa cells after 48 hrs by SRB assay; type: functional, cell-based
[4] = test system: HeLa; assay: Stabilization of microtubule in human HeLa cells assessed as increase in cellular density of interphase microtubules at 10 uM after 18 hrs by immunofluoroescence analysis; type: cell-based; procedure, shortened: as §1

| IC50 [3] [µM] | SMILES | IC50 [1] [µM] | Activity [2] | Activity [4] |
| --- | --- | --- | --- | --- |
|  | CC(=O)O[C@@H]1[C@H]2[C@H]3[C@H]([C@H](OC(C)=O)[C@H](OC(C)=O)[C@]2(C)[C@H]2[C@H](C)[C@@H]4O[C@@]45OC(=O)[C@@](C)(O)[C@]5(C)[C@H]12)[C@]1(C)[C@H](C[C@@H]2O[C@@H]2[C@@H]1OC(C)=O)C(=O)[C@@H]3O | 0.023 |  |  |
|  | CC(=O)O[C@H]1[C@H]2[C@H]([C@@H]3[C@@H](O)[C@@H]4[C@H]([C@H](C)[C@@H]5O[C@@]56OC(=O)[C@@](C)(O)[C@]46C)[C@@]3(C)[C@H]1OC(C)=O)[C@@H](O)C(=O)[C@H]1C[C@@H]3O[C@@H]3[C@H](OC(C)=O)[C@]21C | 0.0042 |  |  |
| 34.4 | CC(=O)O[C@H]1C[C@H]2[C@H]([C@@H]3[C@@H](O)[C@@H]4[C@H]([C@H](C)C=C5OC(=O)[C@@](C)(O)[C@@]54C)[C@]31C)[C@@H](O)C(=O)[C@@]1(O)C[C@@H]3O[C@@H]3[C@H](OC(C)=O)[C@]21C |  | Active |  |
| 49.2 | CC(=O)O[C@H]1[C@H]2[C@@H](C(=O)[C@H](O)[C@H]3C[C@@H]4O[C@@H]4[C@H](OC(C)=O)[C@]23C)[C@@H]2[C@@H](O)[C@@H]3[C@H]([C@H](C)C=C4OC(=O)[C@@](C)(O)[C@@]43C)[C@@]2(C)[C@H]1OC(C)=O |  |  |  |
| 8.5 | CC(=O)O[C@H]1C[C@H]2[C@H]([C@@H]3[C@@H](O)[C@@H]4[C@H]([C@H](C)C=C5OC(=O)[C@@](C)(O)[C@@]54C)[C@]31C)[C@@H](O)C(=O)[C@H]1C[C@@H]3O[C@@H]3[C@H](OC(C)=O)[C@@]12C [TACCALONOLIDE N] |  |  |  |
| 39.5 | CC(=O)O[C@@H]1[C@H]2[C@@H]3[C@@H](O)C(=O)[C@H]4C[C@@H]5O[C@@H]5[C@H](OC(C)=O)[C@]4(C)[C@H]3C[C@H](OC(C)=O)[C@]2(C)[C@@H]2[C@@H]1[C@]1(C)C(=C[C@H]2C)OC(=O)[C@@]1(C)O [TACCALONOLIDE E] |  |  |  |
| 2 | CC(=O)O[C@H]1C[C@H]2[C@H]([C@@H]3[C@@H](O)[C@@H]4[C@H]([C@H](C)C=C5OC(=O)[C@@](C)(O)[C@@]54C)[C@]31C)[C@@H](O)C(=O)[C@@]1(O)C[C@@H]3O[C@@H]3[C@H](OC(=O)CC(C)C)[C@]21C |  | Active |  |
| > 50 | CC(=O)O[C@H]1[C@H]2[C@H]([C@@H]3[C@H]4OC(=O)[C@@](C)(O)[C@@]5(C)C(=O)C[C@@H](C)[C@@H]([C@@H]45)[C@@]3(C)[C@H]1OC(C)=O)[C@@H](O)C(=O)[C@H]1C[C@@H]3O[C@@H]3[C@H](OC(C)=O)[C@]21C |  | inactive |  |
| 1.5 | CC(=O)O[C@H]1C[C@H]2[C@H]([C@@H]3[C@@H](O)[C@@H]4[C@H]([C@H](C)C=C5OC(=O)[C@@](C)(O)[C@@]54C)[C@]31C)[C@@H](O)C(=O)[C@H]1C[C@@H]3O[C@@H]3[C@H](O)[C@@]12C |  |  | Active |
| > 50 | CC(=O)O[C@H]1C[C@H]2[C@H]([C@@H]3[C@H]4OC(=O)[C@@](C)(O)[C@@]5(C)C(=O)C[C@@H](C)[C@@H]([C@@H]45)[C@]31C)[C@@H](O)C(=O)[C@H]1C[C@@H]3O[C@@H]3[C@H](OC(C)=O)[C@@]12C |  | inactive |  |

| SMILES | IC50 [3] [µM] | IC50 [1] [µM] | Activity [2] | Activity [4] |
| --- | --- | --- | --- | --- |
| CC(=O)O[C@H]1[C@H]2[C@H]([C@@H]3[C@@H](O)[C@@H]4[C@H]([C@H](C)C=C5OC(=O)[C@@](C)(O)[C@@]54C)[C@@]3(C)[C@H]1OC(C)=O)[C@@H](O)C(=O)[C@H]1C[C@@H]3O[C@@H]3[C@H](OC(C)=O)[C@]21C [TACCALONOLIDE B] | 3.12 |  |  |  |
| CC(=O)O[C@@H]1[C@H]2[C@H]3[C@H]([C@H](OC(C)=O)[C@H](OC(C)=O)[C@]2(C)[C@@H]2[C@@H]1[C@]1(C)C(=C[C@H]2C)OC(=O)[C@@]1(C)O)[C@]1(C)[C@H](C[C@@H]2O[C@@H]2[C@@H]1OC(C)=O)C(=O)[C@@H]3O [TACCALONOLIDE A] | 5.32 |  |  |  |
